Measured values: paper PMC5776616 (Experimental and Therapeutic Medicine, 2017)
Where no end group is shown, it is not given here.

How the values were obtained:
S. mutans UA 159 [1] = test: MIC by broth microdilution, planktonic S. mutans UA159; assay type: cell-based, Streptococcus mutans; conditions: for MICs against the S. mutans strains: range over both S. mutans strains (UA159 and GS-5); for increase of antibacterial activity against S. mutans compared with hLF1-11 alone: planktonic S. mutans, from MICs
In short: (§1)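 Strains were grown anaerobically overnight in BHI at 37°C, diluted 1:20 and grown anaerobically 2.5 h to mid-log phase. Two-fold serial peptide dilutions in BHI were set up in 96-well round-bottom plates, and the final inoculum was 1×10^5 CFU/ml. The MIC was reported as the median of at least three independent experiments.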

[2] = tested on: multi-species biofilm of luc-ldh reporter strain of S. mutans, S. gordonii ATCC-10558 and S. sanguis ATCC-49295; test: Multi-species biofilm; assay type: cell-based; conditions: for growth of S. gordonii and S. sanguis in multi-species biofilm: 5 min after treatment, peptide 128 µg/ml; for relative strength of effect on S. mutans in multi-species biofilm (ranking): order in words: strongest effects, followed by, then, Fig. 2B
In short: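 Mid-log cultures were adjusted to 1×10^7 CFU/ml in BHI with 0.5% sucrose (S. mutans luc-ldh reporter), 0.5% glucose (S. gordonii) or 0.5% mannose (S. sanguis). Wells were spun and grown anaerobically 4 h at 37°C into biofilm. Peptide in PBS was added at a final 128 µg/ml, then replaced with sugar-containing BHI. OD600 was read at 5–120 min, and S. mutans RLU after adding 1 mM D-luciferin. Groups were compared by one-way ANOVA.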

S. gordonii ATCC-10558 = test: MIC by broth microdilution, planktonic S. gordonii; assay type: cell-based, Streptococcus gordonii
In short: as §1

S. sanguis ATCC-49295 = test: MIC by broth microdilution, planktonic S. sanguis; assay type: cell-based, Streptococcus sanguis
In short: as §1

S. mutans UA 159 [3] = test: Differential protein expression; assay type: cell-based, Streptococcus mutans
In short: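 Mid-log S. mutans UA 159 (BHI, anaerobic, 1×10^6 CFU/ml) was exposed to test peptide at 20 µg/ml or an equal volume of sterile water, anaerobically at 37°C for 1 h. Cells were pelleted at 4°C and lysed with lysozyme plus protease inhibitors, on ice with sonication. Protein was cleaned, quantified and CyDye minimal-labelled. Spots were identified by positive-ion reflection MALDI-TOF-MS over m/z 700–4,000.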

[4] = S. mutans UA 159, C11H 20 µg/ml 1 h vs water control, gi|24379038

Sequence	MICs against the S. mutans strains (S. mutans UA 159 [1]; planktonic)	growth of S. gordonii and S. sanguis in multi-species biofilm [2]	increase of antibacterial activity against S. mutans compared with hLF1-11 alone (S. mutans UA 159 [1])	relative strength of effect on S. mutans in multi-species biofilm (ranking) [2]	other results
GRRRRSVQWCA [hLF1-11, reference compound]	37.33 to 48.00 µg/mL	not affected	–	–	–
LSTFFRLFN [C12]	–	not affected	–	–	MIC against S. mutans (S. mutans UA 159 [1]; planktonic): > 256 µg/mL; MIC against S. gordonii (S. gordonii ATCC-10558): > 256 µg/mL; MIC against S. sanguis (S. sanguis ATCC-49295): > 256 µg/mL
LSTFFRLFNGRRRRSVQWCA [C12H]	10.67 to 13.33 µg/mL	not affected	3–4 times	strongest effects	–
LSTFFRLFNRSFTQGRRRRSVQWCA [C14H]	10.67 to 13.33 µg/mL	not affected	3–4 times	–	–
STFFRLFNRSFTQGRRRRSVQWCA [C13H]	10.67 to 13.33 µg/mL	not affected	3–4 times	–	–
TFFRLFNRGRRRRSVQWCA [C8H]	10.67 to 13.33 µg/mL	not affected	3–4 times	then	–
TFFRLFNRSFTGRRRRSVQWCA [C11H]	10.67 to 13.33 µg/mL	not affected	3–4 times	strongest effects	Average ration: Heat shock protein GrpE (HSP-70 cofactor) (master no. 1781) (S. mutans UA 159 [3]; S. mutans UA 159, C11H 20 µg/ml 1 h vs water control, gi|24378605): −4.2; Average ration: NAD synthetase (master no. 1628) (S. mutans UA 159 [3]; S. mutans UA 159, C11H 20 µg/ml 1 h vs water control, gi|24378953): −4.12; Average ration: Putative cell division A protein DivIV (master no. 1355) (S. mutans UA 159 [3]; [4]): −8; Average ration: Putative cell division protein DivIVA (master no. 1327) (S. mutans UA 159 [3]; [4]): −11.09; Average ration: Putative cell division protein DivIVA (master no. 1341) (S. mutans UA 159 [3]; [4]): −5.58; Average ration: Putative 40K cell wall protein precursor (master no. 654) (S. mutans UA 159 [3]; S. mutans UA 159, C11H 20 µg/ml 1 h vs water control, gi|24379086): −4.75; Average ration: Branch ed-chain amino acid aminotransferase (master no. 1241) (S. mutans UA 159 [3]; S. mutans UA 159, C11H 20 µg/ml 1 h vs water control, gi|24379628): −5.4; Average ration: Orotate phosphoribo-syltransferase (master no. 2141) (S. mutans UA 159 [3]; S. mutans UA 159, C11H 20 µg/ml 1 h vs water control, gi|24379645): −4.63; Average ration: Putative dTDP-4-keto-L-rhamnose reductase (master no. 2068) (S. mutans UA 159 [3]; S. mutans UA 159, C11H 20 µg/ml 1 h vs water control, gi|24379857): −5.54; Average ration: Ribosome recycling factor (master no. 2072) (S. mutans UA 159 [3]; S. mutans UA 159, C11H 20 µg/ml 1 h vs water control, gi|24380004): −4.7; Average ration: Hypothetical protein SMU.1716c (master no. 2188) (S. mutans UA 159 [3]; S. mutans UA 159, C11H 20 µg/ml 1 h vs water control, gi|24380090): −6.14; Average ration: Putative trans-2-enoyl-ACP reductase (master no. 1551) (S. mutans UA 159 [3]; S. mutans UA 159, C11H 20 µg/ml 1 h vs water control, gi|24380114): −4.34; Average ration: Hypothetical protein SMU.1760c (master no. 1506) (S. mutans UA 159 [3]; S. mutans UA 159, C11H 20 µg/ml 1 h vs water control, gi|24380128): −5.93; Average ration: Hypothetical protein SMU.1789c (master no. 1576) (S. mutans UA 159 [3]; S. mutans UA 159, C11H 20 µg/ml 1 h vs water control, gi|24380155): −6.04; Average ration: Elongation factor P (master no. 2035) (S. mutans UA 159 [3]; S. mutans UA 159, C11H 20 µg/ml 1 h vs water control, gi|24380208): −4.19; Average ration: Single-strand DNA-binding protein (master no. 2334) (S. mutans UA 159 [3]; S. mutans UA 159, C11H 20 µg/ml 1 h vs water control, gi|24380219): −5.37; Average ration: Inositol-5 monophosphate dehydrogenase (master no. 824) (S. mutans UA 159 [3]; S. mutans UA 159, C11H 20 µg/ml 1 h vs water control, gi|24380485): −12.84; 21 protein spots with a mean change ratio of 1.5 (S. mutans UA 159 [3]; S. mutans UA 159, C11H 20 µg/ml, 1 h): downregulated
